According to ChEMBL document CHEMBL2424622, “Development of amino-pyrimidine inhibitors of c-Jun N-terminal kinase (JNK): kinase profiling guided optimization of a 1,2,3-benzotriazole lead” (Bioorg Med Chem Lett, 2013):

What was measured:
[1] = target: Tyrosine-protein kinase Fyn (Homo sapiens) (UniProt P06241); experiment: Competitive binding affinity to FYN (unknown origin) at 10 uM in presence of ATP relative to control
Procedure, shortened: (§1)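 In vitro ATP-site competition binding assay, part of profiling against a diverse panel of 128 kinases. Each compound was tested at a single concentration of 10 µM. Kinome selectivity was summarized as S15 selectivity scores.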

[2] = target: Tyrosine-protein kinase Fes/Fps (Homo sapiens) (UniProt P07332); experiment: Competitive binding affinity to FES (unknown origin) at 10 uM in presence of ATP relative to control; procedure, shortened: as §1
[3] = target: T1, Ephrin type-A receptor 3 (Homo sapiens) (UniProt P29320); experiment: Competitive binding affinity to EPHA3 (unknown origin) at 10 uM in presence of ATP relative to control; procedure, shortened: as §1
T1 sequence (whole entry): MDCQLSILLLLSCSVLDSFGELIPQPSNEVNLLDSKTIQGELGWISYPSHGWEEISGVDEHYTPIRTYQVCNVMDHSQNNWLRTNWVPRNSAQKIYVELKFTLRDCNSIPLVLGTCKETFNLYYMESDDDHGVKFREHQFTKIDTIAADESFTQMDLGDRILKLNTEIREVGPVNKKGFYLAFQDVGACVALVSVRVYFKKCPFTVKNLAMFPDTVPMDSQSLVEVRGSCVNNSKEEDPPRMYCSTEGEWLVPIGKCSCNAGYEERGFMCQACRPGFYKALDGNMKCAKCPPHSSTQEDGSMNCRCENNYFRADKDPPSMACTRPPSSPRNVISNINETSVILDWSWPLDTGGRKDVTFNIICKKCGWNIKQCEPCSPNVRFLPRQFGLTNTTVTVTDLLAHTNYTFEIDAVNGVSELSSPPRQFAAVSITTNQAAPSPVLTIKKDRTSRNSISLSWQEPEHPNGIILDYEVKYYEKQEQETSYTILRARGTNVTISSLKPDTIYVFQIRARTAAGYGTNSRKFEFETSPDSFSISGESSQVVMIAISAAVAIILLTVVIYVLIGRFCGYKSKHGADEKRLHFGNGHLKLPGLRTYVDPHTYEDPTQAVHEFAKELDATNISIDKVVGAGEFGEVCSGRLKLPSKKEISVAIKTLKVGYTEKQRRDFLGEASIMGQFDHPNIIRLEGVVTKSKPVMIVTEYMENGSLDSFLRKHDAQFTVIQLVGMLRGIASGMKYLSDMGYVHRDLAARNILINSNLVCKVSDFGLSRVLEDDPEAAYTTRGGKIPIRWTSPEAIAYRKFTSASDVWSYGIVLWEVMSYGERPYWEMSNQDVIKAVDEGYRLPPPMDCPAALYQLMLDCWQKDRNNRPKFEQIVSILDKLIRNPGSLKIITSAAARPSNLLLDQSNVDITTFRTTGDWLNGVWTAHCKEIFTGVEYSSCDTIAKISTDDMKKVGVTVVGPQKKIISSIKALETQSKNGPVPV

[4] = target: Casein kinase II subunit alpha (Homo sapiens) (UniProt P68400); experiment: Competitive binding affinity to CSNK2A1 (unknown origin) at 10 uM in presence of ATP relative to control
Chain of Casein kinase II subunit alpha (Homo sapiens) (P68400 whole entry, looked up): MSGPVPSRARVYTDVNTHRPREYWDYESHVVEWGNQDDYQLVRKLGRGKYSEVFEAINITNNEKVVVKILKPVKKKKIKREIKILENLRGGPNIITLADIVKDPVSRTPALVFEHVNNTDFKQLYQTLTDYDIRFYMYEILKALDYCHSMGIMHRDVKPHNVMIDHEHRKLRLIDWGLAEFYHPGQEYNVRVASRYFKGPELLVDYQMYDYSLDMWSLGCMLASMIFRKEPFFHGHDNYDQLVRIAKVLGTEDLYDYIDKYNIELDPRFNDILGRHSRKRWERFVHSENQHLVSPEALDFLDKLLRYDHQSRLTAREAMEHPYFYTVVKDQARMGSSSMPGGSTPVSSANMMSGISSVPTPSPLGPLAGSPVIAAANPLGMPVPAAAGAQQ

[5] = target: Dual specificity protein kinase CLK1 (Homo sapiens) (UniProt P49759); experiment: Competitive binding affinity to CLK1 (unknown origin) at 10 uM in presence of ATP relative to control
[6] = target: Calcium/calmodulin-dependent protein kinase type II subunit gamma (Homo sapiens) (UniProt Q13555); experiment: Competitive binding affinity to CAMK2G (unknown origin) at 10 uM in presence of ATP relative to control
[7] = target: Vascular endothelial growth factor receptor 2 (Homo sapiens) (UniProt P35968); experiment: Competitive binding affinity to VEGFR2 (unknown origin) at 10 uM in presence of ATP relative to control
Procedure, shortened: (§2)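 In vitro ATP-site competition binding assay across a diverse panel of 128 kinases, with compound tested at a single concentration. Kinase selectivity scores (S15) were calculated from the panel profiles.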

[8] = target: Angiopoietin-1 receptor (Homo sapiens) (UniProt Q02763); experiment: Competitive binding affinity to TIE2 (unknown origin) at 10 uM in presence of ATP relative to control; procedure, shortened: as §2
Chain of Angiopoietin-1 receptor (Homo sapiens) (Q02763 whole entry): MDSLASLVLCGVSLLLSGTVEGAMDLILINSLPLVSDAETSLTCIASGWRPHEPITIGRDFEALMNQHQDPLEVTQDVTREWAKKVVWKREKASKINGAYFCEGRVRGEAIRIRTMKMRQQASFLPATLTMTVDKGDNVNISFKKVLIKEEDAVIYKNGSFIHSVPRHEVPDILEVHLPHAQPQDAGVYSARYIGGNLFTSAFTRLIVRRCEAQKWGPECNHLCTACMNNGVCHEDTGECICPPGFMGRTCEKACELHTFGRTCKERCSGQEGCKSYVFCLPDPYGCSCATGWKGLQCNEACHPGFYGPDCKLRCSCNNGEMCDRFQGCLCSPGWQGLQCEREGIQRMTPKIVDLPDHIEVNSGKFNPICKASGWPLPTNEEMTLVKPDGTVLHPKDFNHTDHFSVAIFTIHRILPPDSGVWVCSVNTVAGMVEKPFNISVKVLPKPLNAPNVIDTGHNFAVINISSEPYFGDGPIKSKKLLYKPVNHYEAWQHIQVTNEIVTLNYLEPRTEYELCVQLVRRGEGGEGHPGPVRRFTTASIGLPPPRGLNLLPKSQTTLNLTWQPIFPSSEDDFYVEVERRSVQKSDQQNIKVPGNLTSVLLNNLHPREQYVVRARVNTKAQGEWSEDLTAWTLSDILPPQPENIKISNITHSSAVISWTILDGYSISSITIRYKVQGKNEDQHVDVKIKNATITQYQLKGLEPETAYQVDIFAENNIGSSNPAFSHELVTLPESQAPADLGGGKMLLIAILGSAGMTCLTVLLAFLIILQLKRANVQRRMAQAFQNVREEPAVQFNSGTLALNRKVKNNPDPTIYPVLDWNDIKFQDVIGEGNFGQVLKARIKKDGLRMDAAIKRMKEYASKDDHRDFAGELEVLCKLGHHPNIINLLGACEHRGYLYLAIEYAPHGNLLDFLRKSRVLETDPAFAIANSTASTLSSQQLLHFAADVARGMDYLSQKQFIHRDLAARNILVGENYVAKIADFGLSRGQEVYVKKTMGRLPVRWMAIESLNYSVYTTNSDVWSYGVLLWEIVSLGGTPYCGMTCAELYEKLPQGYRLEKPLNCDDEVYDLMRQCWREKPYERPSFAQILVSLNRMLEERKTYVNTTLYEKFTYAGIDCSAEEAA

[9] = target: T2, Mitogen-activated protein kinase 9 (Homo sapiens, UniProt P45984)
[10] = target: Proto-oncogene tyrosine-protein kinase Src (Homo sapiens) (UniProt P12931); experiment: Competitive binding affinity to SRC (unknown origin) at 10 uM in presence of ATP relative to control; procedure, shortened: as §2
[11] = target: Ribosomal protein S6 kinase alpha-2 (Homo sapiens) (UniProt Q15349); experiment: Competitive binding affinity to RPS6KA2 kinase domain 1 (unknown origin) at 10 uM in presence of ATP relative to control
Procedure, shortened: (§3)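 In vitro ATP-site competition binding assay across a diverse panel of 128 kinases, with each compound tested at a single concentration. Kinase binding is expressed relative to control.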

[12] = target: Proto-oncogene tyrosine-protein kinase ROS (Homo sapiens) (UniProt P08922); experiment: Competitive binding affinity to ROS1 (unknown origin) at 10 uM in presence of ATP relative to control; procedure, shortened: as §2
Chain of Proto-oncogene tyrosine-protein kinase ROS (Homo sapiens) (P08922 whole entry): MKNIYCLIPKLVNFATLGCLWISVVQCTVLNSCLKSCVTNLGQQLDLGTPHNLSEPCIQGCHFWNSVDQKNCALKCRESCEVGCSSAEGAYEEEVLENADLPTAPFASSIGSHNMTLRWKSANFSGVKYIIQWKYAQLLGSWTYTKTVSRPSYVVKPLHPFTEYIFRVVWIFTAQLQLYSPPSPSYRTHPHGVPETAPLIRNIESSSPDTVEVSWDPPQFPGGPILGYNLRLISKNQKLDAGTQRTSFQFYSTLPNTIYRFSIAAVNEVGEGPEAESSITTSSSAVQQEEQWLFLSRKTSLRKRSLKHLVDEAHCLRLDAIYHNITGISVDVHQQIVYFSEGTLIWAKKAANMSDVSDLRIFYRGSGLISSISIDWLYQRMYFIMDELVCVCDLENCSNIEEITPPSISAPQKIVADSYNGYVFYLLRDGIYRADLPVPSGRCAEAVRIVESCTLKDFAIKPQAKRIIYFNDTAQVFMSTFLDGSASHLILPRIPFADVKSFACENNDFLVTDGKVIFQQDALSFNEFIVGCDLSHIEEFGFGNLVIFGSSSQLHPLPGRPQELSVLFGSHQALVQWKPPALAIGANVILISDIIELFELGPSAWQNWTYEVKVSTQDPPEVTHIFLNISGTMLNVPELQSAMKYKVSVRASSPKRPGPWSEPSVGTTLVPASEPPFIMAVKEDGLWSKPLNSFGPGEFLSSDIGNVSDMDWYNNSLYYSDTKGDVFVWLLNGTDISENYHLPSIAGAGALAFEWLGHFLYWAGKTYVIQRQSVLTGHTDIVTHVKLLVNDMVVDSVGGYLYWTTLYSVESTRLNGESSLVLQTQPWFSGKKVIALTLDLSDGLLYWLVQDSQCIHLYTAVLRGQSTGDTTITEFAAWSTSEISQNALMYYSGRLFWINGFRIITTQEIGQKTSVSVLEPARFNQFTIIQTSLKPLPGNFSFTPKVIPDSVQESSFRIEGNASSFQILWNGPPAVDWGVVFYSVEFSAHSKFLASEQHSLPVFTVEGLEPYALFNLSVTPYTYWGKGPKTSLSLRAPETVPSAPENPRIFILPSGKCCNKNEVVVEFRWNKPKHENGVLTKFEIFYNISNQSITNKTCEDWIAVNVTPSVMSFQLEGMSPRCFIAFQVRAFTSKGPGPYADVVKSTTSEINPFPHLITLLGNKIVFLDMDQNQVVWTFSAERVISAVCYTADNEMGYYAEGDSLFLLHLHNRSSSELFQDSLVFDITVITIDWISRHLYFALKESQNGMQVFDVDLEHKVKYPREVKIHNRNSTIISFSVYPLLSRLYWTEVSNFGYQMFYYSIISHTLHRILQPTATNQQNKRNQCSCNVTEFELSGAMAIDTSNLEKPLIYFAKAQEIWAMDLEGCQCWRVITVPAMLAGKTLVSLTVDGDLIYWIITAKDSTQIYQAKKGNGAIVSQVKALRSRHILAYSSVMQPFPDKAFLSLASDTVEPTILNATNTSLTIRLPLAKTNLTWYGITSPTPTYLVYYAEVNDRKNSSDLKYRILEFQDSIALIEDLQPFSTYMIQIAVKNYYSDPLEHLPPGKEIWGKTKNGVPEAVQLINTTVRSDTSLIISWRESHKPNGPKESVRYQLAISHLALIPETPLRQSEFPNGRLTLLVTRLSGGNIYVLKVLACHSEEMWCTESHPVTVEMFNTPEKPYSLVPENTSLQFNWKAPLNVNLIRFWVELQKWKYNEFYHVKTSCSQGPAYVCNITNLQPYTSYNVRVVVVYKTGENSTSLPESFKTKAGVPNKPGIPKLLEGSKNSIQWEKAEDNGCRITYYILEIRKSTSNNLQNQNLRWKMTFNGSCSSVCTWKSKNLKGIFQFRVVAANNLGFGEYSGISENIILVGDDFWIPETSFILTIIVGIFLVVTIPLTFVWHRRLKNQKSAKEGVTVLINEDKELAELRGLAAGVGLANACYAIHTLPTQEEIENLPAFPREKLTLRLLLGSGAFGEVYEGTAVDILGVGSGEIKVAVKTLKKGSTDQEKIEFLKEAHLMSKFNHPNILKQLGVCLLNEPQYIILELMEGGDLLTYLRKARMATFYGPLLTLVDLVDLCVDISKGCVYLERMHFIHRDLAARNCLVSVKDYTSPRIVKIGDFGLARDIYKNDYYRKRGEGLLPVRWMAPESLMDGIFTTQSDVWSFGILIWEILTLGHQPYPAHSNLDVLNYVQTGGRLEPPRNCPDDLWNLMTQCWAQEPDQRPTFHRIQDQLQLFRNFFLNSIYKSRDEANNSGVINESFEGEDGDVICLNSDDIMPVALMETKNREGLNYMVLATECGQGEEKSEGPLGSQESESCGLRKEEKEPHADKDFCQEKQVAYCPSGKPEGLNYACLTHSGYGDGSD

[13] = target: Focal adhesion kinase 1 (Homo sapiens) (UniProt Q05397); experiment: Competitive binding affinity to PTK2 (unknown origin) at 10 uM in presence of ATP relative to control; procedure, shortened: as §2
[14] = target: Serine/threonine-protein kinase pim-2 (Homo sapiens) (UniProt Q9P1W9); experiment: Competitive binding affinity to PIM2 (unknown origin) at 10 uM in presence of ATP relative to control; procedure, shortened: as §3
[15] = target: Serine/threonine-protein kinase PAK 5 (Homo sapiens) (UniProt Q9P286); experiment: Competitive binding affinity to PAK7/PAK5 (unknown origin) at 10 uM in presence of ATP relative to control; procedure, shortened: as §2
Chain of Serine/threonine-protein kinase PAK 5 (Homo sapiens) (Q9P286 whole entry, looked up): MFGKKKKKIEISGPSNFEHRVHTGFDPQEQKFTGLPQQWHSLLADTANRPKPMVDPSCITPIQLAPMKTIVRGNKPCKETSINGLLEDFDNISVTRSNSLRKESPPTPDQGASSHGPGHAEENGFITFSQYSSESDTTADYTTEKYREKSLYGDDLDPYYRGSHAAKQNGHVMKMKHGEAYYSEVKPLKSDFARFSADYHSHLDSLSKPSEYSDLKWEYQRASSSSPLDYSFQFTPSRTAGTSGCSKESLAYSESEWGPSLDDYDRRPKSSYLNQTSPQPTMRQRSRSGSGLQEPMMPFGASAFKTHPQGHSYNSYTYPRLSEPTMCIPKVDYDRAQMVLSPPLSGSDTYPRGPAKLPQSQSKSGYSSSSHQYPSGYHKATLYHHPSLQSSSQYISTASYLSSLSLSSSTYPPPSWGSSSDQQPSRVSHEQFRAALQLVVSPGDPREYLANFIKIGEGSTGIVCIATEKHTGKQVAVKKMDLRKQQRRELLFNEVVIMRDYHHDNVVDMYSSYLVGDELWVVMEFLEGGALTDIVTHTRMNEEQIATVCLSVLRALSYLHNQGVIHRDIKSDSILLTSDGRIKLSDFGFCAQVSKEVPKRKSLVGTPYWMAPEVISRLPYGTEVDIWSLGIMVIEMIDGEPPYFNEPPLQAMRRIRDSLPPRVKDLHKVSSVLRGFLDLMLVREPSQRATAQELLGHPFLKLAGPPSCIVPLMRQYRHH

[16] = target: Mitogen-activated protein kinase 14 (Homo sapiens, UniProt Q16539); experiment: Competitive binding affinity to p38-alpha (unknown origin) at 10 uM in presence of ATP relative to control; procedure, shortened: as §2
[17] = target: T2, Mitogen-activated protein kinase 9; experiment: Competitive binding affinity to JNK2 (unknown origin) at 10 uM in presence of ATP relative to control; procedure, shortened: as §3
[18] = target: Insulin-like growth factor 1 receptor (Homo sapiens) (UniProt P08069); experiment: Competitive binding affinity to IGF1R (unknown origin) at 10 uM in presence of ATP relative to control; procedure, shortened: as §1

Chain of Tyrosine-protein kinase Fyn (Homo sapiens) (P06241 2-537 limits assumed): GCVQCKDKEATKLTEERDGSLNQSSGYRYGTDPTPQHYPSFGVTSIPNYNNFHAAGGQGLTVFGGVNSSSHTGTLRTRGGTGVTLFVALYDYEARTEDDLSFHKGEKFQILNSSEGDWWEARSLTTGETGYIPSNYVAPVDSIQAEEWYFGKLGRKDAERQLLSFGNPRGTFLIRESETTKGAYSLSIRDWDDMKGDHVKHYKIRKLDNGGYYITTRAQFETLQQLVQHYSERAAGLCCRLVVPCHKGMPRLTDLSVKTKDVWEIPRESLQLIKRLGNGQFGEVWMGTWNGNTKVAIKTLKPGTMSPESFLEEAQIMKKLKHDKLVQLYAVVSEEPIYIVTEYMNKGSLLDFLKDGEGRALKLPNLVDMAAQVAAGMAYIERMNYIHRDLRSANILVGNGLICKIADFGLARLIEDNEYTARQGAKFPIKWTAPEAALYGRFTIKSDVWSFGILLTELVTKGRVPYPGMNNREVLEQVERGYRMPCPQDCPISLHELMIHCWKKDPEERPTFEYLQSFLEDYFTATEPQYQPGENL

SMILES	inhibition [1] [%]	inhibition [2] [%]	inhibition [3] [%]	inhibition [4] [%]	inhibition [5] [%]	inhibition [6] [%]	inhibition [7] [%]	inhibition [8] [%]	IC50 [9] [nM]	inhibition [10] [%]	inhibition [11] [%]	inhibition [12] [%]	inhibition [13] [%]	inhibition [14] [%]	inhibition [15] [%]	inhibition [16] [%]	inhibition [17] [%]	inhibition [18] [%]
O[C@H]1CC[C@H](Nc2nccc(-n3ncc4ccccc43)n2)CC1	< 50	< 50	< 50	87	93	80	< 50	< 50	350	< 50	73	< 50	< 50	99	< 50	< 50	99	< 50
O[C@H]1CC[C@H](Nc2nccc(-c3n[nH]c4ccccc34)n2)CC1	77	< 50	93	98	100	88	91	< 50	650	78	99	< 50	85	100	86	< 50	93	95
O[C@H]1CC[C@H](Nc2nccc(-n3ccc4ccccc43)n2)CC1	< 50	< 50	< 50	< 50	91	67	< 50	< 50	360	< 50	< 50	< 50	< 50	86	< 50	< 50	99	< 50

Stronger by IC50 [9], values ahead:

inhibition [1] [%]	inhibition [2] [%]	inhibition [3] [%]	inhibition [4] [%]	inhibition [5] [%]	inhibition [6] [%]	inhibition [7] [%]	inhibition [8] [%]	IC50 [9] [nM]	inhibition [10] [%]	inhibition [11] [%]	inhibition [12] [%]	inhibition [13] [%]	inhibition [14] [%]	inhibition [15] [%]	inhibition [16] [%]	inhibition [17] [%]	inhibition [18] [%]	SMILES
81	< 50	< 50	71	87	< 50	< 50	< 50	180	< 50	100	< 50	< 50	78	< 50	< 50	98	< 50	O=C([C@H]1CC[C@H](Nc2nccc(-n3nnc4ccccc43)n2)CC1)N1CCOCC1
80	< 50	82	99	100	< 50	< 50	< 50	170	< 50	91	< 50	< 50	99	< 50	< 50	100	< 50	N[C@H]1CC[C@H](Nc2nccc(-n3nnc4ccccc43)n2)CC1
< 50	< 50	< 50	80	95	69	< 50	< 50	110	< 50	95	< 50	< 50	98	< 50	< 50	99	< 50	O[C@H]1CC[C@H](Nc2nccc(-n3nnc4ccccc43)n2)CC1
								66							> 85	> 85		CS(=O)(=O)CCCOc1cccc2c1ccn2-c1ccnc(N[C@H]2CC[C@H](C(=O)N3CCC(O)CC3)CC2)n1
